ChEMBL document CHEMBL1125757, “Design of potent protein kinase inhibitors using the bisubstrate approach” (J Med Chem, 1991)
Where a SMILES comes first, the peptide text is derived from it. The star is where a group is joined. X1 = CN(C)c1ccc(S(=O)(=O)*)c2ccccc12

Tests used:
Assay type in all cases: protein assay
[1] = biological target: T1, cAMP-dependent protein kinase (PKA) (Homo sapiens, UniProt P22694+P17612+P22612); experiment: Inhibition of cAMP-dependent protein kinase (PKA).
Procedure, shortened: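 Protein kinase A (1 μg) with histone IIA 60 μg/mL, MgCl2 5 mM and [γ-³²P]ATP 10 μM (2000-4000 cpm/pmol) in Tris/HCl pH 7.0, inhibitor at various concentrations. 30 °C for 7 min, stopped with 12% TCA plus BSA carrier, reprecipitated, histone ³²P counted by scintillation.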

[2] = biological target: Protein kinase C (PKC); experiment: Inhibition of protein kinase C (PKC)
Procedure, shortened: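 Reaction mix: protein kinase C (0.5 μg), histone IIIS 60 μg/mL, MgCl2 5 mM, CaCl2 0.5 mM, phosphatidylserine 50 μg/mL, diolein 5 μg/mL, [γ-³²P]ATP 10 μM, Tris/HCl pH 7.5, inhibitor at various concentrations. 30 °C for 7 min, stopped with TCA/BSA, precipitated twice, scintillation counting.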

[3] = biological target: T1, cAMP-dependent protein kinase (PKA); experiment: Displacement of ATP from protein kinase A (PKA)
Procedure, shortened: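 ATP-competition kinetics: Lineweaver-Burk plots at several inhibitor concentrations, with Ki taken from a secondary plot of apparent Km versus inhibitor concentration. Radiometric [γ-³²P]ATP phosphorylation assay in Tris/HCl pH 7.0 with MgCl2 5 mM and protein kinase A 1 μg, 30 °C, stopped with trichloroacetic acid. Run in triplicate.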

[4] = biological target: Protein kinase C (PKC); experiment: Displacement of ATP from protein kinase C (PKC)
Procedure, shortened: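 ATP-competition kinetics: Lineweaver-Burk plots at several inhibitor concentrations, with Ki taken from a secondary plot of apparent Km versus inhibitor concentration. Radiometric [γ-³²P]ATP assay in Tris/HCl pH 7.5 with MgCl2 5 mM, CaCl2 0.5 mM, phosphatidylserine 50 μg/mL, diolein 5 μg/mL and protein kinase C 0.5 μg. Run in triplicate.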

IC50 [1] | IC50 [2] | Ki [3] | Ki [4] | Compound
0.003 µM | 0.3 µM | 0.004 µM | 0.1 µM | N=C(N)NCCC[C@H](NC(=O)[C@H](CCCNC(=N)N)NC(=O)[C@H](CCCNC(=N)N)NC(=O)[C@H](CCCNC(=N)N)NC(=O)[C@H](CCCNC(=N)N)NC(=O)[C@H](CCCNC(=N)N)NC(=O)[C@H](CO)NC(=O)CCNCCNS(=O)(=O)c1cccc2cnccc12)C(=O)O
> 75 µM | > 75 µM | – | – | C[C@H](NC(=O)[C@H](C)NS(=O)(=O)c1ccc(N(C)C)c2ccccc12)C(=O)N[C@@H](C)C(=O)N[C@@H](CCCN=C(N)N)C(=O)N[C@@H](CCCN=C(N)N)C(=O)N[C@@H](CCCN=C(N)N)C(=O)N[C@@H](CCCN=C(N)N)C(=O)O (X1-AAARRRR-OH)

The next lines start with the molecule.

Compound | IC50 [1] | IC50 [2] | Ki [3] | Ki [4]
NCCNS(=O)(=O)c1cccc2cnccc12 | 2 µM | 7 µM | – | –
COC(=O)CCNCCNS(=O)(=O)c1cccc2cnccc12 | 2 µM | 20 µM | – | –
O=S(=O)(c1cccc2cnccc12)N1CCNCC1 | 6 µM | 12 µM | – | –
CC1CNCCN1S(=O)(=O)c1cccc2cnccc12.Cl.Cl (centres undefined) | – | 6 µM | – | 6 µM
